Source: ChEMBL document CHEMBL1137637, “Quinuclidine derivatives as potential antiparasitics” (Antimicrob Agents Chemother, 2007)
Values after ≈ are worked out from the molar mass of the structure shown.

How the values were obtained:
Leishmania amazonensis [1] = experiment: Inhibition of sterol biosynthesis in Leishmania mexicana amazonensis promastigotes assessed as reduction in exogenous cholesterol level at 0.3 uM after 96 hrs by gas-liquid chromatography; assay type: functional; parameters: scale not given: the % may be the effect or the level left
Summary of the method: (§1)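 Promastigotes grown in liver infusion-tryptose medium with lactalbumin and 10% fetal calf serum at 26°C, static; drug added at 0.5 × 10⁷ to 1 × 10⁷ cells/ml and cells exposed for 96 h. Total lipids extracted; neutral lipids separated from polar lipids by silicic acid column chromatography; free sterols quantified by capillary gas-liquid chromatography and mass spectrometry as mass % of total sterols.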

L6 = experiment: Cytotoxicity against rat L6 cells after 72 hrs by resazurin assay; assay type: cell-based; details: L6, 72 h
Summary of the method: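 L-6 cells seeded at 4 × 10⁴ cells/ml in RPMI 1640 with 10% FBS and 2 mM L-glutamine. After 24 h, medium replaced with serial drug dilution and incubated for 72 h at 37°C in 5% CO2. Resazurin added for 2–4 h, fluorescence read at ex 536/em 588 nm. IC50 from sigmoidal curve. Duplicate, with an independent repeat for actives.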

Leishmania amazonensis [2] = experiment: Inhibition of sterol biosynthesis in Leishmania mexicana amazonensis promastigotes assessed as reduction in exogenous cholesterol level at 1 uM after 96 hrs by gas-liquid chromatography; assay type: functional; parameters: scale not given: the % may be the effect or the level left
Summary of the method: (§2)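 L. mexicana promastigotes exposed to compound for 96 h. Total lipids extracted and neutral sterols separated from polar lipids by silicic acid column chromatography. Sterols analysed by TLC and by quantitative capillary gas-liquid chromatography with mass spectrometry. Composition expressed as mass % of free sterols, compared with untreated control.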

Leishmania amazonensis [3] = experiment: Inhibition of sterol biosynthesis in Leishmania mexicana amazonensis promastigotes assessed as reduction in endogenous episterol level at 0.3 uM after 96 hrs by gas-liquid chromatography; assay type: functional; parameters: scale not given: the % may be the effect or the level left; summary of the method: as §1
Leishmania amazonensis [4] = experiment: Inhibition of sterol biosynthesis in Leishmania mexicana amazonensis promastigotes assessed as reduction in endogenous 5-dehydro episterol level at 1 uM after 96 hrs by gas-liquid chromatography; assay type: functional; parameters: scale not given: the % may be the effect or the level left; summary of the method: as §2
Leishmania amazonensis [5] = experiment: Antileishmanial activity against Leishmania mexicana amazonensis promastigotes by trypan blue exclusion method; assay type: functional, organism-based
Summary of the method: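 L. mexicana amazonensis promastigotes cultured in liver infusion-tryptose medium with lactalbumin and 10% FCS at 26°C, unagitated. Cultures started at 2 × 10⁶ cells/ml and drug added at 0.5–1 × 10⁷ cells/ml. Density counted by electronic particle counter and hemocytometer. Viability by trypan blue exclusion. Triplicate growth experiments.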

Leishmania donovani = experiment: Antileishmanial activity against Leishmania donovani MHOM/ET/67/L82 axenic amastigotes after 72 hrs by resazurin assay; assay type: functional, organism-based; details: MHOM/ET/67/L82, 72 h
Summary of the method: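 L. donovani MHOM/ET/67/L82 amastigotes grown axenically at 37°C in synthetic minimal medium at pH 5.4 with 10% heat-inactivated FBS under 5% CO2. 1 × 10⁵ amastigotes per well with seven threefold dilutions, 30 to 0.041 μg/ml. After 72 h, resazurin added for 2–4 h more. Fluorescence read at ex 536/em 588 nm. IC50 taken from sigmoidal curve. Run in duplicate, with an independent repeat for actives.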

[6] = target: T1, Farnesyltransferase, putative (Leishmania major, UniProt Q4Q5W4); experiment: Inhibition of Leishmania major recombinant squalene synthase expressed in Escherichia coli by liquid scintillation counter
T1 sequence (Q4Q5W4 whole entry): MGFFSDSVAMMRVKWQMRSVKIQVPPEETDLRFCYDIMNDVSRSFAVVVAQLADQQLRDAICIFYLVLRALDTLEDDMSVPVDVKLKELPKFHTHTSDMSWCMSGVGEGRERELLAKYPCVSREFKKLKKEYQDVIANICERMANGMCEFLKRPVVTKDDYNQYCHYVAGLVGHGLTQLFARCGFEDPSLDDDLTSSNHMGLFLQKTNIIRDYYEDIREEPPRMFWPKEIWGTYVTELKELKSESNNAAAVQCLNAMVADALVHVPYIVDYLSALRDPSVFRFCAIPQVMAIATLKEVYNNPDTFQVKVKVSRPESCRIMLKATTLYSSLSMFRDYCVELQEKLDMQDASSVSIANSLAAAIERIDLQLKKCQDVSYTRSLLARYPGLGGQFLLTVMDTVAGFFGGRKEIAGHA
Summary of the method: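 Soluble E. coli extract expressing L. major SQS truncated by 16 N-terminal and 40 C-terminal residues. Buffer: 50 mM phosphate pH 7.4, 20 mM MgCl2, 5 mM CHAPS, 1% Tween 80, 10 mM DTT, BSA, 0.25 mM NADPH, and a glucose-6-phosphate/G6PDH regenerating system. Substrate 0.5 μM radiolabelled farnesyl pyrophosphate. Squalene band counted by scintillation. IC50 from hyperbolic plot of five concentrations in duplicate, usually run twice.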

Plasmodium falciparum = experiment: Antiplasmodial activity after 48 hrs against chloroquine and pyrimethamine-resistant Plasmodium falciparum K1 in human erythrocytes by [3H]hypoxanthine uptake; assay type: functional, organism-based
Summary of the method: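 P. falciparum K1 in human red cells in RPMI 1640 with 5% Albumax, exposed to serial drug dilutions. Incubated 48 h at 37°C under reduced oxygen, then 0.5 μCi [³H]hypoxanthine per well for 24 h more. Cells harvested onto glass-fibre filters and counted by scintillation. Result expressed as % of untreated control, with IC50 from sigmoidal curve. Duplicate, plus an independent repeat for actives.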

Trypanosoma cruzi = experiment: Antitrypanosomal activity against trypomastigotes of Trypanosoma cruzi Tulahuen C2C4 containing lacZ gene in rat L6 cells after 4 days by chlorophenol red-beta-D-galactopyranoside/Nonidet assay; assay type: functional, organism-based; details: Tulahuen C2C4, L6, 96 h
Summary of the method: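 L-6 rat myoblasts seeded at 2,000 cells/well in RPMI 1640 with 10% FBS and 2 mM L-glutamine. After 24 h, 5,000 T. cruzi Tulahuen C2C4 lacZ trypomastigotes added with serial drug dilution. Incubated at 37°C in 5% CO2 for 4 days. CPRG/Nonidet substrate added and colour read at 540 nm after 2–4 h. IC50 from sigmoidal curve. Duplicate determinations.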

[7] = test system: Trypanosoma brucei rhodesiense; experiment: Trypanocidal activity against Trypanosoma brucei rhodesiense STIB 900 bloodstream form after 72 hrs by resazurin assay; assay type: functional, organism-based; details: STIB 900, 72 h
Summary of the method: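 T. b. rhodesiense STIB 900 bloodstream forms in MEM with 2-mercaptoethanol and 15% heat-inactivated horse serum, with serial drug dilutions. Incubated 72 h at 37°C in 5% CO2. Resazurin added for 2–4 h more, fluorescence read at ex 536/em 588 nm. IC50 from sigmoidal curve. Duplicate, with an independent repeat for actives.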

Leishmania amazonensis [8] = experiment: Inhibition of sterol biosynthesis in Leishmania mexicana amazonensis promastigotes assessed as reduction in endogenous 5-dehydro episterol level at 0.3 uM after 96 hrs by gas-liquid chromatography; assay type: functional; parameters: scale not given: the % may be the effect or the level left; summary of the method: as §1
Leishmania amazonensis [9] = experiment: Inhibition of sterol biosynthesis in Leishmania mexicana amazonensis promastigotes assessed as reduction in endogenous episterol level at 1 uM after 96 hrs by gas-liquid chromatography; assay type: functional; parameters: scale not given: the % may be the effect or the level left; summary of the method: as §2
Squalene synthase [10] = target: T2, Squalene synthase (Homo sapiens, UniProt P37268); experiment: Inhibition of human recombinant squalene synthase expressed in Escherichia coli BL21(DE3 pLysS) by liquid scintillation counter
T2 sequence (P37268 whole entry): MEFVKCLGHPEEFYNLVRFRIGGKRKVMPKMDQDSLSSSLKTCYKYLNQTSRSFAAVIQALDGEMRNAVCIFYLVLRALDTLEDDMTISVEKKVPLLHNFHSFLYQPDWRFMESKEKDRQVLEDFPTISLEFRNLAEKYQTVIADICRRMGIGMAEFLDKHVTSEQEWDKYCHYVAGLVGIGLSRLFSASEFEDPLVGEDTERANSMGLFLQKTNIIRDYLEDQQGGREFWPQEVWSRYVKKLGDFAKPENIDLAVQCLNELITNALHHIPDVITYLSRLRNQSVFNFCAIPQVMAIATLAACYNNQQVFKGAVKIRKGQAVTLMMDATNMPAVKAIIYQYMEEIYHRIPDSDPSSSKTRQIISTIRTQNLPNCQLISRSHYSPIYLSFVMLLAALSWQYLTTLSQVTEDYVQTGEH
Summary of the method: (§3)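 Human SQS in extracts of E. coli BL21(DE3 pLysS) carrying pHSS16, assayed under the same conditions as the L. major enzyme. Buffer: phosphate pH 7.4, MgCl2, CHAPS, Tween 80, DTT, BSA, and NADPH with a regenerating system. Substrate 0.5 μM radiolabelled farnesyl pyrophosphate. Squalene band radioactivity counted by scintillation.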

Squalene synthase [11] = target: T2, Squalene synthase; experiment: Inhibition of human recombinant squalene synthase expressed in Escherichia coli BL21(DE3 pLysS) up to 1 uM by liquid scintillation counter; summary of the method: as §3
Leishmania amazonensis [12] = experiment: Inhibition of sterol biosynthesis in Leishmania mexicana amazonensis promastigotes assessed as reduction in endogenous 5-dehydro episterol level at 0.1 uM after 96 hrs by gas-liquid chromatography; assay type: functional; parameters: scale not given: the % may be the effect or the level left; summary of the method: as §2
Leishmania amazonensis [13] = experiment: Inhibition of sterol biosynthesis in Leishmania mexicana amazonensis promastigotes assessed as reduction in endogenous episterol level at 0.1 uM after 96 hrs by gas-liquid chromatography; assay type: functional; parameters: scale not given: the % may be the effect or the level left; summary of the method: as §2
Leishmania amazonensis [14] = experiment: Inhibition of sterol biosynthesis in Leishmania mexicana amazonensis promastigotes assessed as reduction in exogenous cholesterol level at 0.1 uM after 96 hrs by gas-liquid chromatography; assay type: functional; parameters: scale not given: the % may be the effect or the level left; summary of the method: as §2
Leishmania amazonensis [15] = experiment: Inhibition of sterol biosynthesis in Leishmania mexicana amazonensis promastigotes assessed as reduction in endogenous cholesta-5,7,24-trien-3beta-ol level at 3 uM after 96 hrs by gas-liquid chromatography; assay type: functional; parameters: scale not given: the % may be the effect or the level left; summary of the method: as §2
Leishmania amazonensis [16] = experiment: Inhibition of sterol biosynthesis in Leishmania mexicana amazonensis promastigotes assessed as reduction in endogenous episterol level at 3 uM after 96 hrs by gas-liquid chromatography; assay type: functional; parameters: scale not given: the % may be the effect or the level left; summary of the method: as §2
Leishmania amazonensis [17] = experiment: Inhibition of sterol biosynthesis in Leishmania mexicana amazonensis promastigotes assessed as reduction in endogenous cholesta-7,24-dien-3beta-ol level at 3 uM after 96 hrs by gas-liquid chromatography; assay type: functional; parameters: scale not given: the % may be the effect or the level left; summary of the method: as §2
Leishmania amazonensis [18] = experiment: Inhibition of sterol biosynthesis in Leishmania mexicana amazonensis promastigotes assessed as reduction in endogenous cholesta-5,7,24-trien-3beta-ol level at 1 uM after 96 hrs by gas-liquid chromatography; assay type: functional; parameters: scale not given: the % may be the effect or the level left; summary of the method: as §2
Leishmania amazonensis [19] = experiment: Inhibition of sterol biosynthesis in Leishmania mexicana amazonensis promastigotes assessed as reduction in endogenous 5-dehydro episterol level at 3 uM after 96 hrs by gas-liquid chromatography; assay type: functional; parameters: scale not given: the % may be the effect or the level left; summary of the method: as §2
Leishmania amazonensis [20] = experiment: Inhibition of sterol biosynthesis in Leishmania mexicana amazonensis promastigotes assessed as reduction in exogenous cholesterol level at 3 uM after 96 hrs by gas-liquid chromatography; assay type: functional; parameters: scale not given: the % may be the effect or the level left; summary of the method: as §2

Row | SMILES | Activity (Leishmania amazonensis [1]) | IC50 (L6) | Activity (Leishmania amazonensis [2]) | Activity (Leishmania amazonensis [3]) | Activity (Leishmania amazonensis [4]) | MIC (Leishmania amazonensis [5]) | IC50 (Leishmania donovani) | IC50 [6] | IC50 (Plasmodium falciparum) | IC50 (Trypanosoma cruzi) | IC50 [7] | Activity (Leishmania amazonensis [8]) | Activity (Leishmania amazonensis [9]) | other results
1 | COc1ccc2cc(C3=CN4CCC3CC4)ccc2c1 | 13.9% | 98.8 µM | 41.2% | 13.4% | 43% | 0.3 µM (≈ 0.0796 µg/mL) | 1.4 µM | 490 nM | 9 µM | 10.2 µM | 2200 nM | 72.7% | 15.8% | IC50 (Squalene synthase [10]): 2800 nM
2 | C(=C1/CN2CCC1CC2)/c1ccc(-c2ccccc2)cc1 | 36.7% | 13.4 µM | – | 33.3% | – | 0.3 µM (≈ 0.0826 µg/mL) | 41.3 µM | > 1000 nM | 3.1 µM | 1.8 µM | 700 nM | 18.1% | – | IC50 (Squalene synthase [11]): Not Active; Activity (Leishmania amazonensis [12]): 26.4%; Activity (Leishmania amazonensis [13]): 42.2%; Activity (Leishmania amazonensis [14]): 31.4%
3 | CC(C)(C)[Si](C)(C)Oc1ccc(C2=CN3CCC2CC3)cc1 | – | 23.8 µM | 29.2% | – | 54.7% | 3 µM (≈ 0.947 µg/mL) | 31.1 µM | > 1000 nM | 4.1 µM | 16.3 µM | 2100 nM | – | 7.1% | Activity (Leishmania amazonensis [15]): 10.7%; Activity (Leishmania amazonensis [16]): 7.9%; Activity (Leishmania amazonensis [17]): 4.8%; Activity (Leishmania amazonensis [18]): 9%; Activity (Leishmania amazonensis [19]): 21.2%; Activity (Leishmania amazonensis [20]): 55.4%
